# Screening results (PubChem)
# Compounds with a hit are over-represented: about 2.5% of the library has one in this group of screens.
# FGF22 binding: binders of human FGF22 protein, primary screen, FGF22 synaptogenesis inhibitor project, biophysical, thermal shift, single point; Fibroblast growth factor 22 (Homo sapiens), Q9HCT0; recombinant FGF22 thermal shift, SYPRO orange fluorescence; percent of sucrose octasulfate shift, DMSO zero; activity (Tm shift, normalised), % at 9.99 µM; actives 1.5% (n = 340,000);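 active = mean Tm shift, scaled 0 neutral to 100 positive control, at about 1.3% or above, every replicate too, limit read from the data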
# Target sequence (Q9HCT0 whole entry, looked up): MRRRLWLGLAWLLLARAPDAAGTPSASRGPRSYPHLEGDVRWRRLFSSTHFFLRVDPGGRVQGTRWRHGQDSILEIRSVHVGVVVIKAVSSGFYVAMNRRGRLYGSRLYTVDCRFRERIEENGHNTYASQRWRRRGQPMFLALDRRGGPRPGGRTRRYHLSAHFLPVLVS
# miR122 inh: miR-122 Renilla sensor signal increase in Huh7, primary screen, miR-122 inhibitor project, cell-based, single point, plate reader. Huh7 miR-122 Renilla luciferase sensor, 48 h; neutral wells = 0, positive control = 100. activation (reporter increase), % at 12.5 µM. actives 0.3% (n = 340,000). AID 602342, 2012;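 active = mean replicate activation score at least 90 and every replicate individually at or above 90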;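 note: higher luciferase means less miR-122 activity so hits act as miR-122 inhibitors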
# S100A4 MyoIIA: inhibitors of S100A4-myosin IIA peptide binding, primary screen, biochemical, fluorescence polarization, TAMRA-MyoIIA peptide | Protein S100-A4 (Homo sapiens), P26447 | inhibition, % at 10.7 µM | actives 0.14% (n = 360,000);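 active = mean inhibition of at least 70% across replicates, with every replicate also reaching that level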
# Target sequence (P26447 whole entry, looked up): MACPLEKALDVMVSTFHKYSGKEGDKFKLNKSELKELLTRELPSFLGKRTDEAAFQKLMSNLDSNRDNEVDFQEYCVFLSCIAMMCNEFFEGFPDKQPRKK
#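 Material: S100A4 monomer (human). Medium: Calcium-containing HEPES buffer, pH 7.2. Probe or stimulus: labelled myosin peptide probe, 5 nM. Compound dosing: one concentration per compound. Timing: polarization read 5 min after assay mix addition, stable 5–60 min. Benchmarks: DMSO as neutral control, TFP as positive control.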
# E-selectin induc: E-selectin induction in HUVECs, primary screen, imaging, HUVEC, immunofluorescence imaging, single point; activation, % at 7.58 µM; normalized: neutral wells 0, TNF-alpha wells 100; P16581; actives 0.37% (n = 260,000); AID 686992, 2013;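 active = mean E-selectin-positive cell signal at least 10% of the positive control, reached in at least 60% of replicates, without over 20% cell loss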
#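 Assay system: HUVEC primary endothelial cells. Input: 3,000 HUVEC seeded per well. Doses: one compound dose added by pin transfer. Read-out basis: % PE-positive cells. Benchmarks: TNF-alpha high, DMSO low. Detection: immunofluorescence imaging. Buffer or medium: EGM-2, gelatin.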
# SIRT5 inh: SIRT5 desuccinylase inhibitors, primary screen, biochemical, fluorescence imaging, single point, set 5. Purified SirT5, succinyl-peptide AMC, trypsin-coupled fluorescence. inhibition, % at 15 µM. actives 1.1% (n = 330,000). AID 652115, 2013; in the data active = inhibition above about 15%
# Target sequence (Q9NXA8 whole entry, looked up): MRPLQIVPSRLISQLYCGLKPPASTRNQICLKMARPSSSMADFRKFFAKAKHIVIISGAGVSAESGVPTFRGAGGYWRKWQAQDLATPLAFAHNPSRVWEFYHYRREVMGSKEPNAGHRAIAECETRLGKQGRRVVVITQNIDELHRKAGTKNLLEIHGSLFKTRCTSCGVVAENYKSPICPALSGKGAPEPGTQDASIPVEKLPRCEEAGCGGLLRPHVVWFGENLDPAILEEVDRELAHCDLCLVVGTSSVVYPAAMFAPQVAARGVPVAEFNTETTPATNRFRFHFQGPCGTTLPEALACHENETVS
# The depositor's hits bear a star; . = no result shown; [ ] = remark or other dose.
SMILES,FGF22 binding,miR122 inh,S100A4 MyoIIA,E-selectin induc,SIRT5 inh
COc1ccc(S(=O)(=O)Nc2ccc3c(c2)C(=O)N([C@H](C)CO)C[C@@H](C)[C@H](CN(C)S(=O)(=O)c2ccc(OC)cc2)OCCCC[C@@H](C)O3)cc1,-0.3,-11.3[16.7 µM],.,-0.2,.
O=C(c1ccccc1F)N1C[C@H]2[C@@H](c3ccccc31)[C@@H](CO)N2CC1CCCCC1,0.5,-2.8[16.7 µM],-20.8,-0.5,27.2*
O=C(NC(=O)c1ccc(F)cc1)Nc1nc(-c2cccs2)cc(C(F)(F)F)n1,0.2,-2.6,0.9,-0.2,.
Cc1noc2ncnc(Oc3ccccc3Cl)c12,42.9*,.,-7.1,-2.7,-3.8
CC(=O)N1CC2(C1)[C@H](c1ccc(-c3ccc(C#N)cc3)cc1)[C@@H](CO)N2C(=O)C1CC1,0.0,.,-10.8,0.3,-0.6
CCCNC(=O)Nc1ccc2c(c1)OC[C@H](C)N(S(C)(=O)=O)C[C@H](C)[C@@H](OC)CN(C)C2=O,.,.,10.7,0.4,.
COc1cccc(NC(=O)N2CC(=O)N3[C@H](C2)[C@H](c2ccc(C#CCC4CCCC4)cc2)[C@@H]3CO)c1,-0.2,.,8.7,0.0,25.3*
O=C1N[C@H](Cc2ccccc2)COCn2nncc2CC[C@@H]1Cc1ccccc1,.,.,.,0.2,.
COc1ccc(CN2C(=O)C(CC(=O)NCCc3ccccn3)CC(C(=O)N3CCOCC3)=C2C)cc1 (stereo not given),0.0,-0.2,0.3,0.1,21.1*
CCC(=O)N1[C@@H](CO)[C@@H](c2ccccc2)C12CN(C(=O)Nc1cccc(OC)c1)C2,-0.1,.,3.2,-0.5,6.0
O=C(C[C@@H]1C=C[C@@H](NC(=O)C2CCC2)[C@@H](CO)O1)NCCCN1CCOCC1,0.3,0.2[16.7 µM],5.6,-0.3,-1.3
COc1ccccc1NS(=O)(=O)c1cccc(C(=O)NCC(c2ccco2)N2CCCC2)c1 (stereo not given),0.1,-4.5,15.9,-0.4,-18.3
O=C(Cc1nnc(NC(=O)Nc2ccccc2)s1)NCc1ccccc1,-0.1,.,0.6,.,-3.3
CCOC(=O)NN1C(=O)c2ccccc2NC1c1ccc(OC)c(OC)c1 (stereo not given),43.3*,-4.0,-6.2,3.4,-10.4
COc1ccc(NC(=O)N2CCCC2C(=O)NC23CC4CC(CC(C4)C2)C3)cc1 (stereo not given),-0.1,2.6,5.5,.,-0.3
COc1ccc(NC(=O)N(C)C[C@@H]2OCCCC[C@@H](C)Oc3ccc(NC(=O)Nc4ccc(F)cc4)cc3C(=O)N([C@H](C)CO)C[C@@H]2C)cc1,-1.3,3.2[16.7 µM],-2.0,-0.1,17.8*
CCCCn1c(SCC(=O)Nc2nnc(CC)s2)nc2c1c(=O)n(C)c(=O)n2C,.,237.4*,.,.,.
COc1cc(NC(=O)COC(=O)CC(C)(C)C)c(C)cc1[N+](=O)[O-],0.2,.,-3.4,-2.2,-2.1
N#CCC1(O)C(=O)N(Cc2ccccc2)c2ccccc21 (stereo not given),0.0,.,-1.8,0.0,22.3*
C[C@H]1CN([C@@H](C)CO)C(=O)c2cccc(NC(=O)c3cnccn3)c2O[C@H]1CN(C)CC1CC1,0.0,5.9[16.7 µM],2.4,-6.1,-4.0
CCCNC(=O)Nc1ccc2c(c1)OC[C@H](C)N(C(=O)C1CCOCC1)C[C@H](C)[C@@H](OC)CN(C)C2=O,-0.1,.,12.5,-0.2,-8.1
O=C(NC(=S)N1CCN(c2ccc([N+](=O)[O-])cc2)CC1)c1ccccc1,0.0,-7.0,7.9,33.1*,-0.4
C[C@@H]1CN([C@H](C)CO)C(=O)c2cc(NS(=O)(=O)c3ccc(Cl)cc3)ccc2O[C@@H](C)CCCCO[C@H]1CN(C)S(=O)(=O)c1ccccc1,.,.,-55.9,0.4,18.6*
CN(C)c1ccc(C=NNc2ccccn2)c(Cl)c1,-0.2,.,-0.2,1.1,16.6*
Cc1ccc(NC(=O)c2oc3ccccc3c2C)nc1,0.1,21.6,0.1,.,-3.4
SMILES,FGF22 binding,miR122 inh,S100A4 MyoIIA,E-selectin induc,SIRT5 inh
CN(C)c1ccc2c(c1)[C@@H]1C[C@@H](CC(=O)NCc3ccccc3)O[C@H](CO)[C@@H]1O2,0.0,-3.8[16.7 µM],-44.9,-0.2,20.3*
CCOc1ccc(NC(=O)COc2cccc3c2CCN(Cc2cccnc2)C3=O)cc1,0.0,-5.3,6.7,.,-1.4
C[C@@H]1CN([C@H](C)CO)C(=O)Cc2cc(NS(=O)(=O)c3ccc(F)cc3)ccc2O[C@@H]1CN(C)C(=O)NC1CCCCC1,0.2,7.7[16.7 µM],0.4,-0.2,-3.5
Cc1cccc(OCc2nnc(SC(C)C(=O)O)n2Cc2ccccc2)c1 (stereo not given),43.3*,-10.3,-2.5,-0.3,-4.0
C[C@H](CO)N1C[C@H](C)[C@H](CN(C)C(=O)Cc2cccnc2)Oc2ncc(-c3cncnc3)cc2C1=O,-0.1,-1.0[16.7 µM],11.5,0.5,1.1
C/C(=N\NC(=O)c1ccc(F)cc1)c1ccc(N2CCOCC2)cc1,0.5,.,-3.6,-0.1,0.0
Cc1cc(C(=O)NCC(=O)OCC(=O)NCCc2ccccc2)ccc1[N+](=O)[O-],43.8*,.,-1.5,.,-0.4
CC(C)c1ccccc1NC(=O)c1cnccn1,.,2.4,52.8,.,19.6*
CC1(C)C[C@@H]2C[C@@](C)(CN2C(=O)c2ccccc2)C1,-0.1,4.7,1.4,.,1.0
COc1ccccc1N(CC(=O)N(CC(C)C)CC(C)C)S(=O)(=O)c1cccs1,42.9*,23.1,0.7,.,0.0
C[C@@H]1CN([C@@H](C)CO)C(=O)c2cc(NC(=O)Nc3cccc4ccccc34)ccc2O[C@H]1CN(C)S(=O)(=O)c1ccccc1,0.2,-0.3[16.7 µM],0.7,0.1,1.8
Nc1nc(N)c2c(n1)CN(Cc1ccc(Cl)cc1)C2,43.1*,.,4.8,0.0,.
CC(C)CN(CCNC(=O)c1cn(C)c2ccc(S(=O)(=O)N3CCCC3)cc2c1=O)CC(C)C,0.0,-8.4,-3.4,0.1,-4.1
COc1ccc(-n2c(C)cc(C)c(C(C)=O)c2=S)cc1,0.0,-4.1,-21.8,2.3,26.9*
C[C@H]1CN([C@@H](C)CO)C(=O)Cc2cc(NC(=O)Nc3cccc4ccccc34)ccc2O[C@@H]1CN(C)C(=O)Nc1ccc(C(F)(F)F)cc1,0.4,-4.9[16.7 µM],-5.0,54.7*,0.5
COCC(=O)N(C)C[C@H]1Oc2cc(C#CCN(C)C)ccc2S(=O)(=O)N([C@@H](C)CO)C[C@H]1C,0.1,-8.6[16.7 µM],111.6*,-0.5,-2.6
O=S(=O)(Cc1ccccc1)NCC[C@H]1CC[C@H](NS(=O)(=O)c2ccccc2)[C@@H](CO)O1,-0.1,.,-15.6,-0.2,-1.5
CCC(=O)N1[C@@H]2Cn3c(cccc3=O)[C@H]1[C@@H](C(=O)NCc1ccc(F)cc1)[C@@H]2CO,0.0,2.6[16.7 µM],4.7,0.1,3.2
Cc1ccc(/C=C2\C(=N)N3N=C(CC(=O)N4CCCCC4)SC3=NC2=O)cc1,0.1,-3.8,-2.4,.,3.4
COc1ccc(CN2CC3(CN(C(=O)Cc4ccncc4)C3)c3c([nH]c4cc(OC)ccc34)[C@H]2CO)cc1,-0.3,.,-11.8,0.0,.
COc1cc2c3c(c1OC)C1(C=CC(=NNC(N)=O)C=C1)CC3N(C(C)=O)CC2 (stereo not given),43.4*,.,-6.2,0.3,0.0
